In ChEMBL document CHEMBL4689842, “EUbOPEN Chemogenomics Library wave 1” (2021):

Test system: Fibroblast
Assay: Multiplex assay against human fibroblast
Format: toxicity, cell-based
In short: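 Cells stained live at seeding with Hoechst33342, BioTracker Green Microtubule Cytoskeleton Dye, MitoTracker Red and Annexin V Alexa Fluor 680 were imaged on a CQ1 microscope at 37°C and 5% CO2 after compound addition. Their classification by CellPathfinder machine-learning gating ran from Hoechst high-intensity objects versus normal cells, to healthy, pyknosed or fragmented nuclei among normal cells, to mitotic or apoptotic among pyknosed cells. Tubulin, mitochondrial-mass and membrane-permeability phenotypes are per cents of healthy-nucleus cells.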

[1] = 12 h, 1 µM, compound concentration 1 uM, replicate 1
[2] = 12 h, 1 µM, compound concentration 1 uM, replicate 2
[3] = 12 h, 10 µM, compound concentration 10 uM, replicate 1
[4] = 12 h, 10 µM, compound concentration 10 uM, replicate 2
[5] = 24 h, 1 µM, compound concentration 1 uM, replicate 1
[6] = 24 h, 1 µM, compound concentration 1 uM, replicate 2
[7] = 24 h, 10 µM, compound concentration 10 uM, replicate 1
[8] = 24 h, 10 µM, compound concentration 10 uM, replicate 2
[9] = 48 h, 1 µM, compound concentration 1 uM, replicate 1
[10] = 48 h, 1 µM, compound concentration 1 uM, replicate 2
[11] = 48 h, 10 µM, compound concentration 10 uM, replicate 1
[12] = 48 h, 10 µM, compound concentration 10 uM, replicate 2

## CCn1c(=O)c(-c2ccc(-c3cncs3)cc2Cl)cc2cnc(Nc3ccc(N4CCN(C)CC4)cc3)nc21
[1]
  Population Apoptotic (%): 53%
  Population Fragmented Nuclei (%): 26%
  Population Healthy Nuclei (%): 37%
  Population Hoechst High Intensity Objects (%): 17%
  Population Membrane Permeable-Phenotype (%): 15%
  Population Mitochondria Different-Phenotype (%): 0%
  Population Mitotic Cells (%): 46%
  Population Normal (%): 82%
  Population Pyknosed Nuclei (%): 35%
  Population Tubulin-Different-Phenotype (%): 36%
  Total Cell Count: 108
[2]
  Population Apoptotic (%): 75%
  Population Fragmented Nuclei (%): 9%
  Population Healthy Nuclei (%): 78%
  Population Hoechst High Intensity Objects (%): 7%
  Population Membrane Permeable-Phenotype (%): 3%
  Population Mitochondria Different-Phenotype (%): 17%
  Population Mitotic Cells (%): 25%
  Population Normal (%): 92%
  Population Pyknosed Nuclei (%): 11%
  Population Tubulin-Different-Phenotype (%): 19%
  Total Cell Count: 76
[3]
  Population Apoptotic (%): 58%
  Population Fragmented Nuclei (%): 45%
  Population Healthy Nuclei (%): 9%
  Population Hoechst High Intensity Objects (%): 46%
  Population Membrane Permeable-Phenotype (%): 41%
  Population Mitochondria Different-Phenotype (%): 8%
  Population Mitotic Cells (%): 41%
  Population Normal (%): 53%
  Population Pyknosed Nuclei (%): 44%
  Population Tubulin-Different-Phenotype (%): 50%
  Total Cell Count: 230
[4]
  Population Apoptotic (%): 11%
  Population Fragmented Nuclei (%): 8%
  Population Healthy Nuclei (%): 79%
  Population Hoechst High Intensity Objects (%): 4%
  Population Membrane Permeable-Phenotype (%): 5%
  Population Mitochondria Different-Phenotype (%): 29%
  Population Mitotic Cells (%): 88%
  Population Normal (%): 96%
  Population Pyknosed Nuclei (%): 12%
  Population Tubulin-Different-Phenotype (%): 15%
  Total Cell Count: 77
[5]
  Population Apoptotic (%): 58%
  Population Fragmented Nuclei (%): 26%
  Population Healthy Nuclei (%): 47%
  Population Hoechst High Intensity Objects (%): 16%
  Population Membrane Permeable-Phenotype (%): 31%
  Population Mitochondria Different-Phenotype (%): 0%
  Population Mitotic Cells (%): 41%
  Population Normal (%): 83%
  Population Pyknosed Nuclei (%): 25%
  Population Tubulin-Different-Phenotype (%): 40%
  Total Cell Count: 111
[6]
  Population Apoptotic (%): 46%
  Population Fragmented Nuclei (%): 15%
  Population Healthy Nuclei (%): 68%
  Population Hoechst High Intensity Objects (%): 4%
  Population Membrane Permeable-Phenotype (%): 1%
  Population Mitochondria Different-Phenotype (%): 5%
  Population Mitotic Cells (%): 53%
  Population Normal (%): 95%
  Population Pyknosed Nuclei (%): 16%
  Population Tubulin-Different-Phenotype (%): 20%
  Total Cell Count: 74
[7]
  Population Apoptotic (%): 85%
  Population Fragmented Nuclei (%): 44%
  Population Healthy Nuclei (%): 6%
  Population Hoechst High Intensity Objects (%): 53%
  Population Membrane Permeable-Phenotype (%): 22%
  Population Mitochondria Different-Phenotype (%): 0%
  Population Mitotic Cells (%): 15%
  Population Normal (%): 46%
  Population Pyknosed Nuclei (%): 48%
  Population Tubulin-Different-Phenotype (%): 27%
  Total Cell Count: 615
[8]
  Population Apoptotic (%): 27%
  Population Fragmented Nuclei (%): 14%
  Population Healthy Nuclei (%): 71%
  Population Hoechst High Intensity Objects (%): 3%
  Population Membrane Permeable-Phenotype (%): 7%
  Population Mitochondria Different-Phenotype (%): 23%
  Population Mitotic Cells (%): 72%
  Population Normal (%): 96%
  Population Pyknosed Nuclei (%): 14%
  Population Tubulin-Different-Phenotype (%): 8%
  Total Cell Count: 83
[9]
  Population Apoptotic (%): 52%
  Population Fragmented Nuclei (%): 36%
  Population Healthy Nuclei (%): 39%
  Population Hoechst High Intensity Objects (%): 10%
  Population Membrane Permeable-Phenotype (%): 35%
  Population Mitochondria Different-Phenotype (%): 2%
  Population Mitotic Cells (%): 47%
  Population Normal (%): 89%
  Population Pyknosed Nuclei (%): 24%
  Population Tubulin-Different-Phenotype (%): 32%
  Total Cell Count: 105
[10]
  Population Apoptotic (%): 0%
  Population Fragmented Nuclei (%): 24%
  Population Healthy Nuclei (%): 75%
  Population Membrane Permeable-Phenotype (%): 5%
  Population Mitochondria Different-Phenotype (%): 6%
  Population Mitotic Cells (%): 0%
  Population Pyknosed Nuclei (%): 0%
  Population Tubulin-Different-Phenotype (%): 20%
  Total Cell Count: 88
[11]
  Population Apoptotic (%): 92%
  Population Fragmented Nuclei (%): 44%
  Population Healthy Nuclei (%): 5%
  Population Hoechst High Intensity Objects (%): 59%
  Population Membrane Permeable-Phenotype (%): 24%
  Population Mitochondria Different-Phenotype (%): 0%
  Population Mitotic Cells (%): 7%
  Population Normal (%): 40%
  Population Pyknosed Nuclei (%): 50%
  Population Tubulin-Different-Phenotype (%): 10%
  Total Cell Count: 1270
[12]
  Population Apoptotic (%): 100%
  Population Fragmented Nuclei (%): 43%
  Population Healthy Nuclei (%): 55%
  Population Hoechst High Intensity Objects (%): 11%
  Population Membrane Permeable-Phenotype (%): 10%
  Population Mitochondria Different-Phenotype (%): 4%
  Population Mitotic Cells (%): 0%
  Population Normal (%): 88%
  Population Pyknosed Nuclei (%): 0%
  Population Tubulin-Different-Phenotype (%): 52%
  Total Cell Count: 139
